ChEMBL document CHEMBL4402582, “Garcinoic Acid Is a Natural and Selective Agonist of Pregnane X Receptor” (J Med Chem, 2020)
pEC50, pKd: −log10 of the molar value. Activity calls are given as the source filed them. The rule behind the calls is not given here.

Experiments:
[1] = system: Mus musculus; test: Induction of PXR protein expression in C57BL/6 mouse intestine assessed as induction of localization of PXR protein at glandular epithelium of crypts at base of mucosa epithelium at 5 to 25 mg dosed as oral gavage as single bolus and measured after 24 hrs by IHC analysis relative to control; format: functional, organism-based
Method in brief: (§1)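 Male C57BL/6 mice, 6–7 weeks old, three per group. Single oral gavage bolus (5–25 mg) in olive oil; vehicle controls; killed at 24 h. Liver and gut formalin-fixed, paraffin-embedded; 4 μm sections stained with H&E. PXR IHC with polyclonal antibody at 1:200 on an automated stainer with polymer detection.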

[2] = target: T1, Nuclear receptor subfamily 1 group I member 2 (Homo sapiens, UniProt O75469); test: Agonist activity at PXR in human HepaRG cells assessed as reversion of PXR binding at 10 uM incubated for 24 hrs by immunoblot analysis; format: cell-based
T1 sequence (O75469 whole entry): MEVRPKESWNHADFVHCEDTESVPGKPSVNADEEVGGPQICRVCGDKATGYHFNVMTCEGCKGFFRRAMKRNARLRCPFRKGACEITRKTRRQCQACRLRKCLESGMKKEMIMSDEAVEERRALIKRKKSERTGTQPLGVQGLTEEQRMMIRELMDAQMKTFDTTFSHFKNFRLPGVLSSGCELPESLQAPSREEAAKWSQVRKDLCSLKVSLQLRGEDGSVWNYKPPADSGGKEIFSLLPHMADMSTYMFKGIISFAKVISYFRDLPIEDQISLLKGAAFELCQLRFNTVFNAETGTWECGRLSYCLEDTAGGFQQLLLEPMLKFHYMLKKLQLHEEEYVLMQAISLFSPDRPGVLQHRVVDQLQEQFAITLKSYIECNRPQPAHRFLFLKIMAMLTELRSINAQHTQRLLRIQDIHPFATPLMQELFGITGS

[3] = target: T1, Nuclear receptor subfamily 1 group I member 2; test: Agonist activity at PXR in human HepG2 cells assessed as stimulation of CYP450-mediated alpha-tocopherol metabolites efflux at 25 uM; format: cell-based; settings: hepg2, 25 µM
[4] = target: T1, Nuclear receptor subfamily 1 group I member 2; test: Agonist activity at His-tagged PXR-LBD/SRC-1p (unknown origin) expressed in Escherichia coli BL21(DE3) by coactivator recruitment based Alpha-screen assay; settings: read-out: EC50
[5] = system: Mus musculus; test: Induction of PXR-dependent CYP3A11 protein expression in C57BL/6 mouse intestine at 5 to 25 mg dosed as oral gavage as single bolus and measured after 24 hrs relative to control; format: functional, organism-based
Method in brief: (§2)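 Male C57BL/6 mice, 6–7 weeks old, three per group. Single oral gavage bolus of 5, 10 or 25 mg in olive oil vehicle; vehicle-only controls. Killed at 24 h. Tissue PXR mRNA measured; PXR, CYP3A11 and MDR1 protein measured by immunoblot.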

[6] = target: T1, Nuclear receptor subfamily 1 group I member 2; test: Agonist activity at PXR in human HepaRG cells assessed as increase in PXR protein expression at 1 to 25 uM incubated for 24 hrs by immunoblot analysis; format: cell-based
[7] = target: T1, Nuclear receptor subfamily 1 group I member 2; test: Agonist activity at PXR in human HepG2 cells assessed as increase in PXR protein expression at 1 to 25 uM incubated for 24 hrs by immunoblot analysis; format: cell-based; settings: hepg2, 24 h
Method in brief: (§3)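 HepG2 cells, passages 2–10, treated 24 h with 1 and 25 μM. Lysates sonicated on ice; 20 μg protein run on 10–12% SDS-PAGE and immunoblotted with anti-PXR or anti-CYP3A4. Bands normalized to housekeeping protein and expressed relative to control (=1).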

[8] = target: T1, Nuclear receptor subfamily 1 group I member 2; test: Agonist activity at PXR in human HepG2 cells assessed as increase in MDR1 mRNA expression at 1 to 50 uM incubated for 24 hrs; format: cell-based; settings: hepg2, 24 h
Method in brief: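 HepG2 cells exposed to 1–50 μM. MDR1 mRNA measured after RNA extraction and cDNA synthesis.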

[9] = target: T1, Nuclear receptor subfamily 1 group I member 2; test: Agonist activity at PXR in human HepaRG cells assessed as increase in CYP3A4 protein expression at 1 to 25 uM incubated for 24 hrs by immunoblot analysis; format: cell-based
[10] = target: T1, Nuclear receptor subfamily 1 group I member 2; test: Agonist activity at PXR in human HepaRG cells assessed as reversion of PXR antagonist sulforaphane-induced suppression of PXR expression at 10 uM incubated for 24 hrs by immunoblot analysis; format: cell-based
[11] = Toxicity in C57BL/6 mouse assessed as mortality at 50 mg dosed as oral gavage as single bolus and measured after 24 hrs relative to control; format: organism-based; settings: in vivo, read-out: Activity
Method in brief: (§4)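 Male C57BL/6 wild-type mice aged 6–7 weeks, 3 per group. Single bolus by oral gavage in an olive-oil vehicle, with vehicle-only controls and dose groups of 5, 10, 25, 50 and 100 mg. Animals were checked 24 h after dosing by gross appearance and behaviour, then killed, and liver and main organs were examined post-mortem.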

[12] = system: Mus musculus; test: Induction of PXR protein expression in C57BL/6 mouse liver at 5 to 25 mg dosed as oral gavage as single bolus and measured after 24 hrs relative to control; format: functional, organism-based; method in brief: as §2
[13] = target: T1, Nuclear receptor subfamily 1 group I member 2; test: Binding affinity to His-tagged PXR-LBD (unknown origin) expressed in Escherichia coli BL21 Gold by ITC analysis
Method in brief: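 ITC at 37 °C in 25 mM HEPES pH 7.5, 150 mM NaCl, 8% v/v DMSO final. His-tagged PXR-LBD (tag not removed, gel-filtration purified) at 3 μM in cell; ligand at 60 μM in syringe, injected in 10 μL aliquots.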

[14] = target: T1, Nuclear receptor subfamily 1 group I member 2; test: Agonist activity at PXR in human HepG2 cells assessed as increase in CYP3A4 protein expression at 1 to 25 uM incubated for 24 hrs by immunoblot analysis; format: cell-based; settings: hepg2, 24 h; method in brief: as §3
[15] = target: T1, Nuclear receptor subfamily 1 group I member 2; test: Agonist activity at His-tagged PXR-LBD/SRC-1p (unknown origin) expressed in Escherichia coli BL21(DE3) at 10 uM by coactivator recruitment based Alpha-screen assay
[16] = Toxicity in C57BL/6 mouse assessed as induction of liver damage at <=25 mg dosed as oral gavage as single bolus and measured after 24 hrs relative to control; format: organism-based; settings: in vivo
Method in brief: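 Male C57BL/6 mice, 6–7 weeks old, three per group. Single oral gavage bolus of 5, 10, 25, 50 or 100 mg in olive oil vehicle. Observed at 24 h for mortality, gross appearance and behavior, then post-mortem examination of liver and main organs.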

[17] = Toxicity in C57BL/6 mouse assessed as mortality at 100 mg dosed as oral gavage as single bolus and measured after 24 hrs relative to control; format: organism-based; settings: in vivo, read-out: Activity; method in brief: as §4
[18] = system: Mus musculus; test: Induction of PXR protein expression in C57BL/6 mouse intestine assessed as induction of localization of PXR protein at brush border of enterocytes at 10 mg dosed as oral gavage as single bolus and measured after 24 hrs by IHC analysis relative to control; format: functional, organism-based; method in brief: as §1
[19] = target: T1, Nuclear receptor subfamily 1 group I member 2; test: Agonist activity at PXR in human HepG2 cells assessed as increase in CYP3A4 mRNA expression at 1 to 25 uM incubated for 24 hrs; settings: hepg2, 24 h
[20] = target: T1, Nuclear receptor subfamily 1 group I member 2; test: Agonist activity at PXR in human HT29 cells assessed as increase in CYP3A4 protein expression at 1 to 25 uM incubated for 24 hrs by immunoblot analysis; format: cell-based
[21] = system: Mus musculus; test: Induction of PXR protein expression in C57BL/6 mouse hepatic parenchyma assessed as induction of localization of PXR protein at hepatocytes around lobular midzonal area at 25 mg dosed as oral gavage as single bolus and measured after 24 hrs by IHC analysis relative to control; format: functional, organism-based; method in brief: as §1

For `C/C(=C\CC/C(C)=C/CC[C@]1(C)CCc2cc(O)cc(C)c2O1)CC/C=C(\C)C(=O)O`, the Activity [1] was “Active”, the Activity [2] was “Active” and the Activity [3] was “Active”. The pEC50 [4] was 5.89, the Activity [5] was “Active” and the Activity [6] was “Active”. For the same molecule, the Activity [7] was “Dose-dependent effect”, the Activity [8] was “Dose-dependent effect” and the Activity [9] was “Active”. The Activity [10] was “Active”, the mortality at 24 h [11] was 33% and the Activity [12] was “Dose-dependent effect”. For the same molecule, the pKd [13] was 6.48, the Activity [14] was “Dose-dependent effect” and the Activity [15] was “Active”. For the same molecule, the Activity [16] was “Non-Toxic”, the mortality at 24 h [17] was 100% and the Activity [18] was “Active”. For the same molecule, the Activity [19] was “Dose-dependent effect”, the Activity [20] was “Active” and the Activity [21] was “Active”.
